Data reported in ChEMBL document CHEMBL5236609, “Optimization of 1,2,4-Triazole-3-thiones toward Broad-Spectrum Metallo-β-lactamase Inhibitors Showing Potent Synergistic Activity on VIM- and NDM-1-Producing Clinical Isolates” (J Med Chem, 2022).

Legend:
[1] = Inhibition of bacterial VIM-1 (unknown origin) expressed in Escherichia coli EXPRESS BL21(DE3) assessed as inhibition constant by measuring rate of substrate hydrolysis by UV-visible spectrophotometry; set-up: species or system Bacteria
Procedure, shortened: (§1)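 Reporter-substrate assay with purified MBL (1–70 nM final) in 50 mM HEPES pH 7.5 at 30 °C. […] Inhibitor 0.5–1000 μM final. Ki derived from the v0/vi vs [I] slope assuming competitive inhibition, or from a Dixon plot. Ki given when inhibition >70%, otherwise % inhibition at 100 μM. Triplicate.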

[2] = Inhibition of bacterial VIM-2 (unknown origin) expressed in Escherichia coli EXPRESS BL21(DE3) assessed as inhibition constant by measuring rate of substrate hydrolysis by UV-visible spectrophotometry; set-up: species or system Bacteria; procedure, shortened: as §1
[3] = Inhibition of bacterial VIM-4 (unknown origin) expressed in Escherichia coli EXPRESS BL21(DE3) assessed as inhibition constant by measuring rate of substrate hydrolysis by UV-visible spectrophotometry; set-up: species or system Bacteria; procedure, shortened: as §1
[4] = Inhibition of bacterial NDM-1 (unknown origin) expressed in Escherichia coli EXPRESS BL21(DE3) assessed as inhibition constant by measuring rate of substrate hydrolysis by UV-visible spectrophotometry; set-up: species or system Bacteria; procedure, shortened: as §1
Bacteria [5] = assay: Inhibition of bacterial IMP-1 (unknown origin) expressed in Escherichia coli EXPRESS BL21(DE3) assessed as inhibition constant by measuring rate of substrate hydrolysis at 100 uM by UV-visible spectrophotometry relative to control; procedure, shortened: as §1
Klebsiella pneumoniae [6] = assay: Antimicrobial activity against blaVIM-1-producing multidrug-resistant Klebsiella pneumoniae K47-25 clinical isolate assessed as meropenem MIC at 32 ug/ml by broth microdilution method (reference value: […] ug/ml); assay type: functional; conditions: dose 32 µg/ml
Procedure, shortened: (§2)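 Inoculum was 5×10^4 CFU/well. Each inhibitor was present at a fixed 32 μg/mL, and MICs were also taken without inhibitor.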

Klebsiella pneumoniae [7] = assay: Antimicrobial activity against blaVIM-4-producing multidrug-resistant Klebsiella pneumoniae VA-416/02 clinical isolate assessed as meropenem MIC at 32 ug/ml by broth microdilution method (reference value: […] ug/ml); assay type: functional; conditions: dose 32 µg/ml; procedure, shortened: as §2
Pseudomonas aeruginosa = assay: Antimicrobial activity against blaVIM-2-producing multidrug-resistant Pseudomonas aeruginosa VA-182/00 clinical isolate assessed as meropenem MIC at 32 ug/ml by broth microdilution method (reference value: 128 ug/ml); assay type: functional; conditions: dose 32 µg/ml; procedure, shortened: as §2
Escherichia coli = assay: Antimicrobial activity against blaNDM-1-producing multidrug-resistant Escherichia coli SI-004 clinical isolate assessed as meropenem MIC at 32 ug/ml by broth microdilution method (reference value: 64 ug/ml)
Bacteria [8] = assay: Inhibition of bacterial NDM-1 (unknown origin) expressed in Escherichia coli EXPRESS BL21(DE3) assessed as inhibition constant by measuring rate of substrate hydrolysis at 100 uM by UV-visible spectrophotometry relative to control; procedure, shortened: as §1
Bacteria [9] = assay: Inhibition of bacterial VIM-1 (unknown origin) expressed in Escherichia coli EXPRESS BL21(DE3) assessed as inhibition constant by measuring rate of substrate hydrolysis at 100 uM by UV-visible spectrophotometry relative to control; procedure, shortened: as §1
Bacteria [10] = assay: Inhibition of bacterial VIM-2 (unknown origin) expressed in Escherichia coli EXPRESS BL21(DE3) assessed as inhibition constant by measuring rate of substrate hydrolysis at 100 uM by UV-visible spectrophotometry relative to control; procedure, shortened: as §1
Bacteria [11] = assay: Inhibition of bacterial VIM-4 (unknown origin) expressed in Escherichia coli EXPRESS BL21(DE3) assessed as inhibition constant by measuring rate of substrate hydrolysis at 100 uM by UV-visible spectrophotometry relative to control; procedure, shortened: as §1

inhibition (Bacteria [8]) | inhibition (Bacteria [9]) | inhibition (Bacteria [10]) | inhibition (Bacteria [11]) | Structure (SMILES) | Ki [1] | Ki [2] | Ki [3] | Ki [4] | inhibition (Bacteria [5]) | MIC (Klebsiella pneumoniae [6]) | MIC (Klebsiella pneumoniae [7]) | MIC (Pseudomonas aeruginosa) | MIC (Escherichia coli)
 |  |  |  | O=C(O)[C@H](CCCn1c(-c2ccccc2)n[nH]c1=S)N(Cc1cscn1)Cc1cscn1 | 2400 nM | 2500 nM | 2000 nM | 6500 nM | 48% | 1 µg/mL | 1 µg/mL | 128 µg/mL | 32 µg/mL
 |  |  |  | O=C(O)[C@H](CCCn1c(-c2ccccc2)n[nH]c1=S)N(Cc1c[nH]cn1)Cc1cncs1 | 2500 nM | 1100 nM | 770 nM | 13100 nM | 39% | 1 µg/mL | 2 µg/mL | 128 µg/mL | 32 µg/mL
 |  |  |  | O=C(O)[C@H](CCCn1c(-c2ccccc2)n[nH]c1=S)N(Cc1cnccn1)Cc1c[nH]cn1 | 3300 nM | 2400 nM | 1900 nM | 890 nM | 43% | 4 µg/mL | 1 µg/mL | 128 µg/mL | 8 µg/mL
 |  |  |  | O=C(O)[C@H](CCCn1c(-c2ccccc2)n[nH]c1=S)N(Cc1cnccn1)Cc1cnccn1 | 2500 nM | 1200 nM | 630 nM | 17900 nM | 51% | 4 µg/mL | 2 µg/mL | 128 µg/mL | 32 µg/mL
 |  |  |  | O=C(O)[C@H](CCCn1c(-c2ccccc2)n[nH]c1=S)N(Cc1ncc[nH]1)Cc1ncc[nH]1 | 690 nM | 900 nM | 660 nM | 20 nM | 61% |  |  |  | 
 |  |  |  | S=c1[nH]nc(-c2ccccc2)n1CCCCN(Cc1c[nH]cn1)Cc1c[nH]cn1 | 850 nM | 1500 nM | 900 nM | 9200 nM | 34% | 4 µg/mL | 1 µg/mL | 128 µg/mL | 32 µg/mL
 | < 30% | 44% | < 30% | O=C(O)[C@H](CCCn1c(-c2ccccc2)n[nH]c1=S)NCc1ccccn1 |  |  |  | 2000 nM | 34% |  |  |  | 
38% |  | 47% | < 30% | Cn1cncc1CN[C@@H](CCCn1c(-c2ccccc2)n[nH]c1=S)C(=O)O | 9500 nM |  |  |  | < 30% |  |  |  | 
< 30% |  | 36% | < 30% | Cc1ccc(C(C)N[C@@H](CCCn2c(-c3ccccc3)n[nH]c2=S)C(=O)O)cc1 (stereo partly drawn) | 10800 nM |  |  |  | < 30% |  |  |  | 
< 30% |  | < 30% | < 30% | O=C(O)[C@H](CCCn1c(-c2ccccc2)n[nH]c1=S)NCc1c[nH]c2ccccc12 |  |  |  |  | < 30% |  |  |  | 
 |  |  |  | O=C(O)[C@H](CCCn1c(C2CCCCC2)n[nH]c1=S)N(Cc1c[nH]cn1)Cc1c[nH]cn1 | 280 nM | 110 nM | 90 nM | 3.5 nM | 48% | 0.06 µg/mL | 0.12 µg/mL | 8 µg/mL | 0.06 µg/mL
37% |  | 57% |  | O=C(O)[C@H](CCCn1c(-c2ccccc2)n[nH]c1=S)NCc1cccc(O)c1O | 8100 nM |  | 4200 nM |  | 32% |  |  |  | 
37% |  | 53% |  | O=C(O)[C@H](CCCn1c(-c2ccccc2)n[nH]c1=S)N(Cc1cn[nH]c1)Cc1c[nH]cn1 | 4600 nM |  | 2000 nM |  | 34% |  |  |  | 
< 30% | 60% | 58% |  | O=C(O)[C@H](CCCn1c(-c2ccccc2)n[nH]c1=S)NCc1cncs1 |  |  | 3400 nM |  | < 30% |  |  |  | 
< 30% |  | < 30% | < 30% | O=C(O)[C@H](CCCn1c(-c2ccccc2)n[nH]c1=S)NCc1ccccc1 |  |  |  |  | < 30% |  |  |  | 
< 30% | 55% | < 30% | 43% | O=C(O)[C@H](CCCn1c(-c2ccccc2)n[nH]c1=S)NCc1cscn1 |  |  |  |  | 47% |  |  |  | 
 |  |  |  | O=C(O)[C@H](CCCn1c(Cc2ccccc2)n[nH]c1=S)N(Cc1c[nH]cn1)Cc1c[nH]cn1 | 120 nM | 410 nM | 120 nM | 90 nM | 54% | 0.03 µg/mL | 0.03 µg/mL | 8 µg/mL | 0.06 µg/mL
 |  |  |  | O=C(O)[C@H](CCCn1c(-c2ccccc2)n[nH]c1=S)N(Cc1c[nH]cn1)Cc1ncc[nH]1 | 450 nM | 3300 nM | 350 nM | 2700 nM | 49% | 0.06 µg/mL | 0.06 µg/mL | 8 µg/mL | 0.06 µg/mL
 |  |  |  | O=C(O)[C@H](CCCn1c(-c2ccccc2)n[nH]c1=S)N(Cc1c[nH]cn1)Cc1cscn1 | 820 nM | 350 nM | 350 nM | 30 nM | 59% | 0.12 µg/mL | 0.06 µg/mL | 16 µg/mL | 4 µg/mL
42% |  | 53% |  | CC(C)(C)OC(=O)NCCCCn1c(-c2ccccc2)n[nH]c1=S | 750 nM |  | 3100 nM |  | < 30% |  |  |  | 
 |  |  |  | O=C(O)[C@H](CCCn1c(-c2cccc(-c3ccccc3)c2)n[nH]c1=S)N(Cc1c[nH]cn1)Cc1c[nH]cn1 | 130 nM | 90 nM | 70 nM | 13 nM | 69% | 0.03 µg/mL | 0.03 µg/mL | 8 µg/mL | 0.06 µg/mL
 |  |  |  | O=C(O)[C@H](CCCn1c(-c2ccccc2)n[nH]c1=S)N(Cc1cccnc1)Cc1c[nH]cn1 | 5200 nM | 1800 nM | 1700 nM | 34800 nM | < 30% | 4 µg/mL | 1 µg/mL | 128 µg/mL | 64 µg/mL
 |  | 39% | < 30% | O=C(O)[C@H](CCCCn1c(-c2ccccc2)n[nH]c1=S)NCc1c[nH]cn1 | 1800 nM |  |  | 4000 nM | 44% |  |  |  | 
< 30% |  | < 30% | 32% | O=C(O)[C@H](CCCn1c(-c2ccccc2)n[nH]c1=S)NCc1cc[nH]c1 | 5000 nM |  |  |  | < 30% |  |  |  | 

Structure (SMILES) | inhibition (Bacteria [8]) | inhibition (Bacteria [9]) | inhibition (Bacteria [10]) | inhibition (Bacteria [11]) | Ki [1] | Ki [2] | Ki [3] | Ki [4] | inhibition (Bacteria [5]) | MIC (Klebsiella pneumoniae [6]) | MIC (Klebsiella pneumoniae [7]) | MIC (Pseudomonas aeruginosa) | MIC (Escherichia coli)
Cn1cncc1CN(Cc1c[nH]cn1)[C@@H](CCCn1c(-c2ccccc2)n[nH]c1=S)C(=O)O | 66% |  |  |  | 4400 nM | 3200 nM | 3800 nM |  | 50% | 2 µg/mL | 4 µg/mL | 128 µg/mL | 32 µg/mL
O=C(O)[C@H](CCCn1c(-c2ccccc2)n[nH]c1=S)N(Cc1ccccc1)Cc1c[nH]cn1 | 60% |  |  |  | 4100 nM | 2100 nM | 1000 nM |  | 45% | 2 µg/mL | 2 µg/mL | 128 µg/mL | 32 µg/mL
COc1cccc(CN(Cc2cccc(OC)c2OC)[C@@H](CCCn2c(-c3ccccc3)n[nH]c2=S)C(=O)O)c1OC | 43% |  |  |  | 2000 nM | 760 nM | 360 nM |  | < 30% | 2 µg/mL | 4 µg/mL | 128 µg/mL | 64 µg/mL
O=C(O)[C@H](CCCn1c(-c2ccccc2)n[nH]c1=S)N(Cc1cn[nH]c1)Cc1cn[nH]c1 | < 30% |  |  |  | 3700 nM | 2500 nM | 290 nM |  | < 30% | 2 µg/mL | 1 µg/mL | 128 µg/mL | 64 µg/mL
